Measurements reported in ChEMBL document CHEMBL3872203, “Synthesis, anticancer activity and photostability of novel 3-ethyl-2-mercapto-thieno[2,3-d]pyrimidin-4(3H)-ones” (Eur J Med Chem, 2016).

Legend:
[1] = Antiproliferative activity against human MDA-MB-231 cells after 24 hrs by MTS assay; format: functional, cell-based; details: MDA-MB-231, 24 h
Method in brief: (§1)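 Cells were exposed for 24 h to compound diluted 1:10, 1:100, 1:1000 and 1:10,000 from a 4 mg/ml DMSO stock; untreated controls were grown in non-modified medium. MTS was added for 2 h at 37 °C under 5% CO2, and absorbance was read at 490 nm. Viability is expressed as % of untreated control, averaged over three independent assays. EC50 or IC50 values were calculated from the plotted data.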

[2] = Antiproliferative activity against human HeLa cells after 24 hrs by MTS assay; format: functional, cell-based; method in brief: as §1
[3] = Cytotoxicity against human HT-29 cells after 24 hrs by MTS assay; format: functional, cell-based; details: HT-29, 24 h; method in brief: as §1
[4] = Cytotoxicity against human HepG2 cells after 24 hrs by MTS assay; format: functional, cell-based; details: HepG2, 24 h; method in brief: as §1
[5] = Cytotoxicity against human LEP-3 cells after 24 hrs by MTS assay; format: toxicity, cell-based; method in brief: as §1
HT-29 = assay: Ratio of IC50 for human LEP-3 cells to IC50 for human HT-29 cells
[6] = Photostability of the compound in DMF at 2185 +/- 0.087 10^-5mol/L measured up to 240 mins in presence of UV-light by UV-vis spectrophotometric analysis; details: 4 h
[7] = Photostability of the compound in DMF at 3916 +/- 0.158 10^-5mol/L measured up to 240 mins in presence of UV-light by UV-vis spectrophotometric analysis; details: 4 h
[8] = Photostability of the compound in DMF at 5242 +/- 0.209 10^-5mol/L measured up to 240 mins in presence of UV-light by UV-vis spectrophotometric analysis; details: 4 h
[9] = Photostability of the compound in DMF at 2275 +/- 0.091 10^-5mol/L measured up to 240 mins in presence of UV-light by UV-vis spectrophotometric analysis; details: 4 h
[10] = Photostability of the compound in DMF at 4089 +/- 0.164 10^-5mol/L measured up to 240 mins in presence of UV-light by UV-vis spectrophotometric analysis; details: 4 h
[11] = Antiproliferative activity against human HT-29 cells after 24 hrs by MTS assay; format: functional, cell-based; details: HT-29, 24 h; method in brief: as §1
[12] = Photostability of the compound in DMF assessed as drug degradation at 3128 +/- 0.125 10^-5mol/L measured after 240 mins in presence of UV-light by UV-vis spectrophotometric analysis; format: physicochemical; details: DMF solution under UV light; read-out: Drug degradation
[13] = Cytotoxicity against human MDA-MB-231 cells after 24 hrs by MTS assay; format: functional, cell-based; details: MDA-MB-231, 24 h; method in brief: as §1
[14] = Cytotoxicity against human HeLa cells after 24 hrs by MTS assay; format: functional, cell-based; method in brief: as §1
[15] = Antiproliferative activity against human HepG2 cells after 24 hrs by MTS assay; format: functional, cell-based; details: HepG2, 24 h; method in brief: as §1
[16] = Antiproliferative activity against human LEP-3 cells after 24 hrs by MTS assay; format: cell-based; details: LEP-3, 24 h; method in brief: as §1

Stability [6]	Stability [7]	Stability [8]	Stability [9]	Stability [10]	degraded at 4 h [12] [%]	SMILES	EC50 [1] [µM]	EC50 [2] [µM]	IC50 [3] [µM]	IC50 [4] [µM]	IC50 at 24 h [5] [µM]	Ratio IC50 (HT-29)	EC50 [11] [µM]	IC50 [13] [µM]	IC50 [14] [µM]	EC50 [15] [µM]	EC50 [16] [µM]
Stable	Stable	Stable	Stable	Stable		CCNc1nnc(CSc2nc3sc4c(c3c(=O)n2CC)CCCC4)s1	0.001	9.28	0.001	9.8	9.77	100					
					30	CCNC(=S)NNC(=O)CSc1nc2sc(C)c(C)c2c(=O)n1CC	8.86	0.43			0.01		0.085				
Stable	Stable	Stable	Stable	Stable		CCNc1nnc(CSc2nc3sc(C)c(C)c3c(=O)n2CC)s1			3.58	0.99	191			9.4	7.42		
Stable	Stable	Stable	Stable	Stable		CCNC(=S)NNC(=O)CSc1nc2sc3c(c2c(=O)n1CC)CCCC3	9.33	7.97					1.13			2.72	8.25
Stable	Stable	Stable	Stable	Stable		CCNC(=S)NNC(=O)CSc1nc2sc(C(=O)OCC)c(C)c2c(=O)n1CC			7.38	8.71	0.8			0.000231	8.71		
Stable	Stable	Stable	Stable	Stable		CCNc1nnc(CSc2nc3sc(C(=O)OCC)c(C)c3c(=O)n2CC)s1			9.12	9.51	0.089			2.13	0.83		
